Measured values published in ChEMBL document CHEMBL1671773, “Benzoquinazoline derivatives as new agents affecting DNA processing” (Bioorg Med Chem, 2011).
The source made the active and inactive calls. No cut-off for these calls is given here.

Assays:
HL-60 = assay: Growth inhibition in human HL60 cells after 72 hrs by trypan blue assay; type: functional, cell-based; conditions: HL-60, 72 h
Outline: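 HL-60 cells were grown in RPMI 1640 with 15% heat-inactivated FCS and antibiotics at 37 °C under 5% CO2. 4 × 10⁴ cells per well were seeded, and after 24 h test agents were added to complete medium for 72 h. Viability was read by trypan blue. IC50 is the concentration giving 50% reduction in cell number versus control cultures.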

A-431 = assay: Growth inhibition in human A431 cells after 72 hrs by trypan blue assay; type: functional, cell-based; conditions: A-431, 72 h
Outline: (§1)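 HeLa (F-12 medium) and A431 (D-MEM) cells were grown with 10% heat-inactivated FCS and antibiotics at 37 °C under 5% CO2. 4 × 10⁴ cells per well were seeded for 24 h, then medium was replaced with fresh medium containing test agents for 72 h. Viability was read by trypan blue. IC50 is the concentration halving cell number versus control.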

HeLa [1] = assay: Growth inhibition in human HeLa cells after 72 hrs by trypan blue assay; type: functional, cell-based; outline: as §1
Nucleic Acid [2] = assay: Stabilization of supercoiled pBR322 DNA-human recombinant topoisomerase 2 complex assessed as linear DNA formation at 8 uM after 60 mins; type: nucleic-acid assay; conditions: Escherichia coli
Nucleic Acid [3] = assay: Binding affinity to Salmon testes DNA assessed as drug-DNA complex formation at drug/DNA ratio 0.08 by linear flow dichroism method; type: nucleic-acid assay; conditions: Salmonidae
Nucleic Acid [4] = assay: Induction of Escherichia coli supercoiled pBR322 DNA cleavage at 50 uM after 60mins by gel electrophoresis; type: nucleic-acid assay
Nucleic Acid [5] = assay: Induction of Escherichia coli supercoiled pBR322 DNA cleavage after 60mins by gel electrophoresis; type: nucleic-acid assay
Nucleic Acid [6] = assay: Stabilization of supercoiled pBR322 DNA-human recombinant topoisomerase 2 complex assessed as linear DNA formation at 10 to 100 uM after 60 mins; type: nucleic-acid assay; conditions: Escherichia coli
HeLa [7] = assay: Induction of apoptosis in human HeLa cells assessed as induction of DNA fragmentation at 200 uM after 24 hrs using ethidium bromide staining by agarose gel electrophoresis; type: functional, cell-based
Outline: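 HeLa cells (5 × 10⁵) were preincubated 24 h at 37 °C, then medium was replaced with fresh medium containing test agent; controls received solvent alone. After 24 h, nuclear DNA was extracted and dissolved in TE buffer (10 mM Tris pH 8, 1 mM EDTA). Fragmentation was examined on a 1% agarose gel.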

Nucleic Acid [8] = assay: Binding affinity to Salmon testes DNA assessed as drug-DNA complex formation at drug/DNA ratio 0.16 by linear flow dichroism method; type: nucleic-acid assay; conditions: Salmonidae
[9] = molecular target: DNA topoisomerase 2-alpha (Homo sapiens) (UniProt P11388); assay: Inhibition of human recombinant topoisomerase 2-mediated relaxation of supercoiled pBR322 DNA upt0 100 uM after 60 mins by agarose gel electrophoresis
Outline: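 Supercoiled pBR322 (0.25 µg) was incubated with 1 U topoisomerase II plus compounds for 60 min at 37 °C in 20 µL. The reaction was stopped with SDS stop buffer and 50 µg/mL proteinase K for 30 min at 37 °C. Products were run on a 1% agarose gel at room temperature, then stained with 1 µg/mL ethidium bromide and imaged under UV.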

DNA topoisomerase 2-alpha (Homo sapiens), sequence (P11388 whole entry): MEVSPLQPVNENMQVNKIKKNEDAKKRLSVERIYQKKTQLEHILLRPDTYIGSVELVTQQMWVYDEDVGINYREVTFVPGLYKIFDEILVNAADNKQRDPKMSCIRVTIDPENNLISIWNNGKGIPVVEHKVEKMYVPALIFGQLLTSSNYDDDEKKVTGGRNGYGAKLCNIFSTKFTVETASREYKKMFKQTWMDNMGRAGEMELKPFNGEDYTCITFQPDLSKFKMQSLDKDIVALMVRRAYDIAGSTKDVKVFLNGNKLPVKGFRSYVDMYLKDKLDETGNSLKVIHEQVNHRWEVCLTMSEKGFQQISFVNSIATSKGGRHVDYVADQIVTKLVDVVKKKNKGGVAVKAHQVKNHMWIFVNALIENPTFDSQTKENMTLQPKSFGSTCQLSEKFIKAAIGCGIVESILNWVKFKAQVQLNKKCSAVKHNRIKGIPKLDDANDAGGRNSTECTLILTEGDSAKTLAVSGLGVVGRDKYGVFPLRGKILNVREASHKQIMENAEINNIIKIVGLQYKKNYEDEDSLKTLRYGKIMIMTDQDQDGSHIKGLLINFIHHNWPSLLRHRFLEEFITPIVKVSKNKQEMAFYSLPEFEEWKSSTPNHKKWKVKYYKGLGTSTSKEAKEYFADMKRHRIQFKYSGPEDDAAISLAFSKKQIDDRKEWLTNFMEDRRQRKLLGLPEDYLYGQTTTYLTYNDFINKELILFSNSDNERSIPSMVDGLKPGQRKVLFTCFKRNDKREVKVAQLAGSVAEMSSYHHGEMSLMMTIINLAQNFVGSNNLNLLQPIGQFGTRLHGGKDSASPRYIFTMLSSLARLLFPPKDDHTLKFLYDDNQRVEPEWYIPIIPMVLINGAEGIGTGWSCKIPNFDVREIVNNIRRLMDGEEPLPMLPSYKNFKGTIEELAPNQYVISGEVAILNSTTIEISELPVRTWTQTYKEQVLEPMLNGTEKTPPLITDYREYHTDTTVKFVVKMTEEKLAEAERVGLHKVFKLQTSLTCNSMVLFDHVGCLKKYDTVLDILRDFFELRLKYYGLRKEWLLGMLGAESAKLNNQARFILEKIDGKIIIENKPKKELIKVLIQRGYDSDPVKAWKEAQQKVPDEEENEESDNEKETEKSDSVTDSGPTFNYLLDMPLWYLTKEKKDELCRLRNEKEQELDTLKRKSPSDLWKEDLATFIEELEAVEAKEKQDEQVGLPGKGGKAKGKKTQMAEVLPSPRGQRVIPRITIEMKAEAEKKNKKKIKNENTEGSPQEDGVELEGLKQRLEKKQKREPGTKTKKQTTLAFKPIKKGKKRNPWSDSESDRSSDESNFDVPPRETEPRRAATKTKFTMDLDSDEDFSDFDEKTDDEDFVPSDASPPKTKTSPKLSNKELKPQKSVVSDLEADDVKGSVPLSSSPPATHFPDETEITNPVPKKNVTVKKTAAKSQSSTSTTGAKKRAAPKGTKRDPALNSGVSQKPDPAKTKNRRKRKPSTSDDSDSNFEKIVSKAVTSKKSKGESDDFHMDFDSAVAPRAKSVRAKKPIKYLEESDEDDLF

Row | Compound | IC50 (HL-60) | IC50 (A-431) | IC50 (HeLa [1]) | Activity (Nucleic Acid [2]) | Activity (Nucleic Acid [3]) | inhibition (Nucleic Acid [4]) | inhibition (Nucleic Acid [5]) | Activity (Nucleic Acid [6]) | Activity (HeLa [7]) | Activity (Nucleic Acid [8]) | inhibition [9]
1 | COc1cc(NS(C)(=O)=O)ccc1Nc1c2ccccc2nc2ccccc12 [AMSACRINE] | 0.006 µM | 0.17 µM | 0.012 µM | Active | – | – | – | – | – | – | –
2 | CN(C)CCNc1cc2ncncc2c2ccccc12 | 4.3 µM | 4.3 µM | 23.2 µM | – | Active | Dose-dependent effect | Active | Active | Active | – | –
3 | COc1cc(NS(C)(=O)=O)ccc1Nc1cc2cncnc2c2ccccc12 | 26.9 µM | > 100 µM | > 100 µM | – | – | – | – | – | – | – | –
4 | CS(=O)(=O)Nc1ccc(Nc2cc3cncnc3c3ccccc23)cc1 | 26.5 µM | 57.7 µM | > 100 µM | – | – | – | – | – | – | – | –
5 | CS(=O)(=O)Nc1ccc(Nc2cc3ncncc3c3ccccc23)cc1 | > 100 µM | > 100 µM | > 100 µM | – | – | – | – | – | – | – | –
6 | Cc1c2ccncc2c(C)c2c1[nH]c1ccccc12 [ELLIPTECINE] | 0.64 µM | 0.47 µM | 0.31 µM | – | – | – | – | – | – | – | –
7 | CN(C)CCNc1cc2cncnc2c2ccccc12 | 10.8 µM | 3.6 µM | 15.7 µM | – | Active | Dose-dependent effect | Active | Active | Active | – | –
8 | COc1cc(NS(C)(=O)=O)ccc1Nc1cc2ncncc2c2ccccc12 | 30.7 µM | 77.7 µM | > 100 µM | – | – | – | – | – | – | – | –
9 | CN(C)CCNc1ncnc2c1ccc1ccccc12 | 61.6 µM | 50.5 µM | > 100 µM | – | Active | – | – | – | – | Active | inactive
